Data: ChEMBL document CHEMBL3763097, “Synthesis and biological evaluation of 5,10-dihydro-11H-dibenzo[b,e][1,4]diazepin-11-one structural derivatives as anti-cancer and apoptosis inducing agents” (Eur J Med Chem, 2016)

Legend:
[1] = tested on: MDA-MB-231; test: Induction of apoptosis in human MDA-MB-231 cells assessed as viable cells at 2 uM after 24 hrs by Annexin V-FITC/PI dual staining based flow cytometry (reference value: 91%); assay type: functional; details: MDA-MB-231, 24 h, read-out: Activity
[2] = tested on: MDA-MB-231; test: Cell cycle arrest in human MDA-MB-231 cells assessed as accumulation at G2/M phase after 24 to 48 hrs by propidium iodide staining based flow cytometry; assay type: functional
Summary of the method: (§1)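 Cells were seeded at 1×10^6 per well and treated 24 h later with 0.5, 1 or 2 µM compound; DMSO-treated cells served as control. Methods give harvest at 48 h (floating plus trypsinised cells); the figure legend says 24 h. Cells were fixed in 70% ethanol for 30 min at 4 °C and stained with PI, Triton X-100 and RNase A for 15 min in the dark. 10000 events were counted by flow cytometry.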

[3] = Cytotoxicity against human PC3 cells assessed as growth inhibition after 72 hrs by MTT assay; assay type: functional, cell-based; details: PC-3, 72 h
Summary of the method: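 Cells in RPMI 1640 (PC-3, A549, MDA-MB-231) or DMEM (U87MG, MCF-7) with 10% FBS, passages 4-10, were seeded at 3000-5000 per well and left 24 h. Compounds in DMSO/medium were added for 72 h; DMSO served as control. MTT (5 mg/mL) was added for 4 h and formazan dissolved in DMSO. Absorbance was read at 570 nm minus 630 nm. % inhibition was taken versus DMSO, with IC50 by probit; mean ± SD of three experiments in triplicate.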

[4] = tested on: MDA-MB-231; test: Antimigratory activity in human MDA-MB-231 cells at 0.5 to 2 uM measured after 24 to 48 hrs by wound healing assay; assay type: functional, cell-based
Summary of the method: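 Wound-healing assay. Cells were seeded at 5×10^5 per well and grown 24 h to a confluent monolayer, then scratched once across the middle with a sterile pipette tip and washed twice with PBS. Compound was added at 0.5, 1 and 2 µM. Wound closure was photographed by phase-contrast microscopy at 0, 24 and 48 h in three or more random fields.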

[5] = tested on: A549; test: Cell cycle arrest in human A549 cells assessed as accumulation at G0/G1 phase at 0.5 uM after 24 to 48 hrs by propidium iodide staining based flow cytometry (reference value: 49.1%); assay type: functional; summary of the method: as §1
[6] = tested on: A549; test: Cell cycle arrest in human A549 cells assessed as accumulation at G2/M phase at 1 uM after 24 to 48 hrs by propidium iodide staining based flow cytometry (reference value: 22.3 to 31%); assay type: functional; summary of the method: as §1
[7] = tested on: MDA-MB-231; test: Cell cycle arrest in human MDA-MB-231 cells assessed as accumulation at S phase at 0.5 uM after 24 to 48 hrs by propidium iodide staining based flow cytometry (reference value: 4.6%); assay type: functional; summary of the method: as §1
[8] = tested on: MDA-MB-231; test: Cell cycle arrest in human MDA-MB-231 cells assessed as accumulation at G2/M phase at 0.5 uM after 24 to 48 hrs by propidium iodide staining based flow cytometry (reference value: 20.2%); assay type: functional; summary of the method: as §1
[9] = tested on: A549 (human); test: Induction of apoptosis in human A549 cells assessed as early apoptotic cells at 2 uM after 24 hrs by Annexin V-FITC/PI dual staining based flow cytometry (reference value: 0.3%)
[10] = tested on: MDA-MB-231 (human); test: Induction of apoptosis in human MDA-MB-231 cells assessed as late apoptotic cells at 2 uM after 24 hrs by Annexin V-FITC/PI dual staining based flow cytometry (reference value: 4.5%)

O=C1c2ccccc2Nc2ccccc2N1Cc1cn(Cc2ccccc2)nn1
viability at 2 µM [1]: 62% | Activity [2]: Dose-dependent effect | IC50 [3]: 4.21 µM | inhibition [4]: Dose-dependent effect | Activity [5]: 42.8% | Activity [6]: 43.6% | Activity [7]: 1.2% | Activity [8]: 22.3% | Activity [9]: 19.3% | Activity [10]: 17%
